Laboratory results from ChEMBL document CHEMBL5584326, “Second-generation piperazine derivatives as promising radiation countermeasures” (RSC Med Chem, 2024).

How the values were obtained:
[1] = tested on: MRC5; assay: Cytotoxicity against human MRC5 cells assessed as reduction in cell viability at 100 uM measured after 48 hrs by WST-1 assay; assay type: toxicity, cell-based; conditions: mrc5, 48 h
Summary of the method: (§1)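 Cells kept at 37 °C in humidified 5% CO2, adherent lines under 10 passages, suspension lines under 20, exponential phase. Seeded at 1–50 × 10^3 cells per well, settled overnight, then a single 48 h exposure at 100 μM final. WST-1 read at 440 nm. Proliferation given as % of 0.1% DMSO mock control, mean of three independent experiments.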

[2] = tested on: MCF7; assay: Cytotoxicity against human MCF7 cells assessed as reduction in cell viability at 100 uM measured after 48 hrs by WST-1 assay; assay type: toxicity, cell-based; conditions: mcf7, 48 h; summary of the method: as §1
[3] = tested on: MOLT-4; assay: Cytotoxicity against human MOLT-4 cells assessed as reduction in cell viability at 100 uM measured after 48 hrs by WST-1 assay; assay type: toxicity, cell-based; conditions: molt-4, 48 h; summary of the method: as §1
[4] = tested on: HT-29; assay: Cytotoxicity against human HT-29 cells assessed as reduction in cell viability at 100 uM measured after 48 hrs by WST-1 assay; assay type: toxicity, cell-based; conditions: ht-29, 48 h; summary of the method: as §1
[5] = tested on: A549; assay: Cytotoxicity against human A549 cells assessed as reduction in cell viability at 100 uM measured after 48 hrs by WST-1 assay; assay type: toxicity, cell-based; conditions: a549, 48 h; summary of the method: as §1
[6] = Cytotoxicity against human PBMC assessed as optimal non-toxic concentration required to show >=90 to 100% cell viability measured after 48 hrs by MTS assay; assay type: toxicity, cell-based; conditions: read-out: Activity
Summary of the method: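 PBMCs from a healthy donor were isolated on Histopaque-1077 and cultured in RPMI 1640 with 20% inactivated FBS. About 5×10^4 cells per well were exposed 48 h at 37 °C, 5% CO2 to 10–1000 μM. MTS was added 4 h before reading at 490 nm, blank subtracted, untreated control set to 100%. Concentration taken as viability ≥90% and not below control (P 0.05), mean of ≥3 measurements.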

[7] = tested on: PANC-1; assay: Cytotoxicity against human PANC-1 cells assessed as reduction in cell viability at 100 uM measured after 48 hrs by WST-1 assay; assay type: toxicity, cell-based; conditions: panc-1, 48 h; summary of the method: as §1
[8] = tested on: Jurkat; assay: Cytotoxicity against human Jurkat cells assessed as reduction in cell viability at 100 uM measured after 48 hrs by WST-1 assay; assay type: toxicity, cell-based; summary of the method: as §1
[9] = tested on: SAOS-2; assay: Cytotoxicity against human SAOS-2 cells assessed as reduction in cell viability at 100 uM measured after 48 hrs by WST-1 assay; assay type: toxicity, cell-based; conditions: saos-2, 48 h; summary of the method: as §1
[10] = tested on: Blood; assay: Radioprotective activity against 3 Gy gamma radiation-induced DNA damage in human whole blood assessed as reduction in number of dicentric chromosomes per cell by measuring radioprotection factor at 1000 uM preincubated for 1 hr followed by 3 Gy gamma irradiation and measured after 48 hrs by giemsa staining based microscopic analysis relative to control; assay type: functional; conditions: time 49 hrs
Summary of the method: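 Heparinized whole blood from healthy male donors, 60 min compound pre-exposure, then single 3 Gy 60Co gamma dose at 0.6 Gy/min. After 30 min at 37 °C, cultured in RPMI 1640 with 20% FBS and 2% PHA. Colcemid 0.25 μg/ml added at 48 h, harvest at 50 h, KCl hypotonic, methanol:acetic acid fixation, 5% Giemsa. Automated metaphase scoring. RF = […].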

[11] = Cytotoxicity against human PBMC assessed as reduction in cell viability at 20 uM measured after 48 hrs by MTS assay; assay type: toxicity, cell-based
Summary of the method: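 PBMCs isolated from whole blood of a healthy donor by Histopaque-1077 density centrifugation, cultured in RPMI 1640 GlutaMAX with 20% inactivated FBS and penicillin/streptomycin. About 5×10^4 cells/well exposed to 10–1000 μM for 48 h at 37 °C, 5% CO2. MTS added 4 h before reading absorbance at 490 nm, cell-free medium blank subtracted. Untreated control set as 100%; mean of ≥3 independent measurements.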

Structure (SMILES)	Activity [1]	Activity [2]	Activity [3]	Activity [4]	Activity [5]	MNTC at 48 h [6]	Activity [7]	Activity [8]	Activity [9]	PI [10]	Activity [11]
COc1cc([N+](=O)[O-])ccc1OCC(O)CN1CCN(CCO)CC1 (stereo not drawn)	Non-Toxic	Non-Toxic	Non-Toxic	Non-Toxic	Non-Toxic	500 µM	Non-Toxic	Non-Toxic	Non-Toxic	–	–
OCCN1CCN(CC(O)COc2ccc(F)cc2)CC1 (stereo not drawn)	Non-Toxic	Non-Toxic	Non-Toxic	Non-Toxic	Non-Toxic	1000 µM	Non-Toxic	Non-Toxic	Non-Toxic	1.53	–
O=[N+]([O-])c1ccc(OCC(O)CN2CCN(CCO)CC2)c(F)c1 (stereo not drawn)	Non-Toxic	Non-Toxic	Non-Toxic	Non-Toxic	Non-Toxic	500 µM	Non-Toxic	Non-Toxic	Non-Toxic	–	–
OCCN1CCN(CC(O)COc2cccc(Cl)c2)CC1 (stereo not drawn)	Non-Toxic	Non-Toxic	Non-Toxic	Non-Toxic	Non-Toxic	500 µM	Non-Toxic	Non-Toxic	Non-Toxic	–	–
O=[N+]([O-])c1cc(OCC(O)CN2CCN(CCO)CC2)ccc1Cl (stereo not drawn)	Non-Toxic	Non-Toxic	Non-Toxic	Non-Toxic	Non-Toxic	200 µM	Non-Toxic	Non-Toxic	Non-Toxic	–	–
COc1ccc(OCC(O)CN2CCN(CCO)CC2)c([N+](=O)[O-])c1 (stereo not drawn)	Non-Toxic	Non-Toxic	Non-Toxic	Non-Toxic	Non-Toxic	500 µM	Non-Toxic	Non-Toxic	Non-Toxic	–	–
OCCN1CCN(CC(O)COc2cc(Cl)c(Cl)cc2Cl)CC1 (stereo not drawn)	Toxic	Toxic	Toxic	Toxic	Toxic	–	Toxic	Toxic	Toxic	–	–
NCCCNCCSP(=O)(O)O [AMIFOSTINE]	–	–	–	–	–	10 µM	–	–	–	–	Toxic
OCCN1CCN(CC(O)COc2ccc(Oc3ccc(F)cc3)cc2)CC1 (stereo not drawn)	Toxic	Toxic	Toxic	Toxic	Toxic	–	Toxic	Toxic	Toxic	–	–
